Assay results: ChEMBL document CHEMBL1134274, “Discovery of a series of nonpeptide small molecules that inhibit the binding of insulin-like growth factor (IGF) to IGF-binding proteins” (J Med Chem, 2001)

Key:
[1] = target: Insulin-like growth factor-binding protein 3 (Homo sapiens, UniProt P17936); assay: Inhibitory activity against Insulin-like growth factor binding protein 3
In short: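 IGFBP-3 purified from human plasma (0.5 pmol, 2.5 nM added) incubated 2 h at room temperature with [125I]hIGF-I (30,000 cpm) and compound in 0.02% NP-40/PBS pH 7.2, in duplicate. Complex precipitated with ice-cold 20% BSA plus 20% PEG-8000 and centrifuged; pellet counted by γ-counter. Ki calculated from inhibition of binding.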

[2] = target: T1, Insulin-like growth factor-binding protein 1 (Homo sapiens, UniProt P08833); assay: The compound was tested for binding affinity against insulin-like growth factor binding protein 1
T1 sequence (P08833 whole entry): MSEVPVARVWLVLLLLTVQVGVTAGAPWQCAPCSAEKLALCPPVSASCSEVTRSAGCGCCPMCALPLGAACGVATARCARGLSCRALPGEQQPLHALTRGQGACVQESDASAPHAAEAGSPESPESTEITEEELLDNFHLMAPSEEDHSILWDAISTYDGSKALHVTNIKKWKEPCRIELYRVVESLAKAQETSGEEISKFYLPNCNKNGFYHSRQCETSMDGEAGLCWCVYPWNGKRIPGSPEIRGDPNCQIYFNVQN
In short: (§1)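 Human IGFBP-1, -2, -4, -5 or -6 expressed in Sf9 insect cells (baculovirus), purified on hIGF-II affinity column then reversed-phase HPLC. 0.5 pmol binding protein incubated with [125I]hIGF-I (30,000 cpm) and increasing compound concentrations, 2 h at room temperature, in 0.02% NP-40/PBS pH 7.2, in duplicate. Complex precipitated with BSA/PEG; pellet radioactivity counted to give dose–response curves.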

[3] = target: T2, Insulin-like growth factor-binding protein 2 (Homo sapiens, UniProt P18065); assay: The compound was tested for binding affinity against insulin-like growth factor binding protein 2; in short: as §1
T2 sequence (P18065 whole entry): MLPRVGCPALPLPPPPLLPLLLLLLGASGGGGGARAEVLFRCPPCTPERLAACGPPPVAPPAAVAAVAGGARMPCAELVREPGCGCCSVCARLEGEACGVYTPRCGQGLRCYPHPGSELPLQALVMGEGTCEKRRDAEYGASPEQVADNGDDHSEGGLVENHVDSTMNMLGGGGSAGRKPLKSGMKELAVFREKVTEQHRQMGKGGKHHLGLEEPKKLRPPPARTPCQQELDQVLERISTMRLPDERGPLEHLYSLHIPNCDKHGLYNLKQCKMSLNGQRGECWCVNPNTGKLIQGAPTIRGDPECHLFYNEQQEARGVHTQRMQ

[4] = target: T3, Insulin-like growth factor-binding protein 4 (Homo sapiens, UniProt P22692); assay: The compound was tested for binding affinity against Insulin-like growth factor binding protein 4; in short: as §1
T3 sequence (P22692 whole entry): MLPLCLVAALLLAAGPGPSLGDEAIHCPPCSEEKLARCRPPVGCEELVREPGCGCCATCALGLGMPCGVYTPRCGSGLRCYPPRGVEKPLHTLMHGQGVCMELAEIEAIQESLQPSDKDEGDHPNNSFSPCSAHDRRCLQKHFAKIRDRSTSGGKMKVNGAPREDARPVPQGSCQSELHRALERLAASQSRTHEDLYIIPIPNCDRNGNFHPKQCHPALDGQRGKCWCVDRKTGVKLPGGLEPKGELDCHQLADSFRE

[5] = target: Insulin-like growth factor-binding protein 5 (Homo sapiens, UniProt P24593); assay: The compound was tested for binding affinity against Insulin-like growth factor binding protein 5; in short: as §1
Insulin-like growth factor-binding protein 5, sequence (P24593 whole entry): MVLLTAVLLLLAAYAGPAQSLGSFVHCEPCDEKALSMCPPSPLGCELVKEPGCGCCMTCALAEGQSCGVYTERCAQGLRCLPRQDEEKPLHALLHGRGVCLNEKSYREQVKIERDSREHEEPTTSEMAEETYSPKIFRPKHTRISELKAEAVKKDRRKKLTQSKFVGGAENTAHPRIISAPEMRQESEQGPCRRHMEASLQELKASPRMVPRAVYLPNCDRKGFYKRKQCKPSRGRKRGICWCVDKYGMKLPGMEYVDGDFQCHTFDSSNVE

[6] = target: T4, Insulin-like growth factor-binding protein 6 (Homo sapiens, UniProt P24592); assay: The compound was tested for binding affinity against Insulin-like growth factor binding protein 6; in short: as §1
T4 sequence (P24592 whole entry): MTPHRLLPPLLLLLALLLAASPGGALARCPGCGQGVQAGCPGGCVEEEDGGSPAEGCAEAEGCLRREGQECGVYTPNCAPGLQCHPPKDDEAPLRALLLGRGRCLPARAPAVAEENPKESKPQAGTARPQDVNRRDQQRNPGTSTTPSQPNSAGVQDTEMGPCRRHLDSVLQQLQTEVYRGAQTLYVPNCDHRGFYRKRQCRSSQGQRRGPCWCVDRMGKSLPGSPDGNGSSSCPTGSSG

Insulin-like growth factor-binding protein 3, sequence (P17936 whole entry): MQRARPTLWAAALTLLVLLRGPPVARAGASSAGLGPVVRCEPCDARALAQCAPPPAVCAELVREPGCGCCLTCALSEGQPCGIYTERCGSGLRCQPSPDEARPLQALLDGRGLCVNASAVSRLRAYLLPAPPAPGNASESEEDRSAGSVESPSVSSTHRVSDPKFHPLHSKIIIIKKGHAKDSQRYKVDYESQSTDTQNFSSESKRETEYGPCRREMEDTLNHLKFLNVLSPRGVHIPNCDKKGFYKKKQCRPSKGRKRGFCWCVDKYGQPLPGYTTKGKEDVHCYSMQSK

Ki [1] [nM]	SMILES	other results
140	COc1cc2cc(C(=O)O)nc(C(=O)c3ccc(O)c(O)c3)c2c(Br)c1O	–
320	COc1ccc(C(=O)c2nc(C(=O)O)cc3cc(OC)c(O)cc23)cc1O	–
27	O=C(O)c1cc2cc(O)c(O)cc2c(C(=O)c2cccc3ccccc23)n1	–
> 10000	CCOC(=O)c1cc2cc(OC)c(OC)cc2c(C(=O)c2ccc(OC)c(OC)c2)n1	–
70	COc1cc2c(C(=O)c3ccc(O)c(O)c3)nc(C(=O)O)cc2c(Br)c1O	–
29	Oc1cc2cc(O)c(O)cc2c(Cc2ccc(O)c(O)c2)n1	–
> 10000	COc1cc2cc(C(=O)O)nc(C(=O)c3ccc(O)c(O)c3)c2cc1OC	–
> 10000	COc1ccc(C(=O)c2nc(C(=O)O)cc3cc(OC)c(OC)cc23)cc1O	–
13	O=C(O)c1cc2cc(O)c(O)cc2c(C(=O)c2ccc3ccccc3c2)n1	–
28	O=C(c1ccc(O)c(O)c1)c1nc(O)cc2cc(O)c(O)cc12	Ki [2]: 34.2 nM; Ki [3]: 17.1 nM; Ki [4]: 6.23 nM; Ki [5]: 20.9 nM; Ki [6]: 84.6 nM
5.6	O=C(O)c1cc2cc(O)c(O)cc2c(C(=O)c2ccc(O)c(O)c2)n1	Ki [2]: 5.07 nM; Ki [3]: 2.07 nM; Ki [4]: 1.04 nM; Ki [5]: 5.2 nM; Ki [6]: 23.6 nM
58	O=C(c1ccc(O)c(O)c1)c1nccc2cc(O)c(O)cc12	–
70	O=C(O)c1cc2cc(O)c(O)cc2c(C(=O)c2ccc3c(c2)OCO3)n1	–
> 10000	COc1ccc(C(=O)c2[nH]c(=O)cc3cc(OC)c(OC)cc23)cc1OC	–
7.5	O=C(O)c1cc2cc(O)c(O)cc2c(Cc2ccc(O)c(O)c2)n1	–
44	O=C(O)c1cc2cc(O)c(O)cc2c(C(=O)c2ccc(Cl)cc2Cl)n1	–
